Data as given in article PMC2800315 (Japanese Journal of Clinical Oncology, 2009).
Where two headings read alike, the source gives them in different places.

Tests used:
[1] = 673 renal transplant patients; cited from earlier work
[2] = Safety and tolerability, adverse events; type: in vivo, Japanese patients
In short: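 Open-label 3+3 dose escalation with daily oral dosing up to 10 mg/day in 28-day cycles. Adverse events monitored throughout and graded by NCI CTCAE v3.0, recorded until 28 days after stopping. DLT: grade ≥3 haematologic or non-haematologic event, or grade ≥3 lab abnormality, within the first 4 weeks and suspected drug-related. Antiemetic and anti-hyperlipidaemia therapy allowed.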

esophagogastric cancer = details: one esophagogastric cancer patient, daily dose of 5 mg; cited from earlier work
[3] = patients with advanced cancer, cited from earlier work; for AUCτ: mean
[4] = 2.5 mg/day (n = 3), G1/2, all courses
[5] = 2.5 mg/day (n = 3), G3/4, all courses
[6] = 5 mg/day (n = 3), G1/2, all courses
[7] = 5 mg/day (n = 3), G3/4, all courses
[8] = 10 mg/day (n = 3), G1/2, all courses
[9] = 10 mg/day (n = 3), G3/4, all courses
[10] = Total, all doses and grades, all courses
[11] = one patient with esophageal carcinoma, 10 mg/day, day 58

CO[C@H]1C[C@@H]2CC[C@@H](C)[C@@](O)(O2)C(=O)C(=O)N2CCCC[C@H]2C(=O)O[C@H]([C@H](C)C[C@@H]2CC[C@@H](OCCO)[C@H](OC)C2)CC(=O)[C@H](C)/C=C(\C)[C@@H](O)[C@@H](OC)C(=O)[C@H](C)C[C@H](C)/C=C/C=C/C=C/1C [RAD001, everolimus]
Difference in clearance between Asian and Caucasian patients [1]: no significant differences
Number of patients with adverse event: Anemia [2, 4]: 0
Number of patients with adverse event: Anorexia [2, 4]: 1
Number of patients with adverse event: Diarrhea [2, 4]: 0
Number of patients with adverse event: Elevated ALT or AST [2, 4]: 2
Number of patients with adverse event: Fatigue [2, 4]: 0
Number of patients with adverse event: Glucose tolerance impaired [2, 4]: 0
Number of patients with adverse event: Hemorrhage [2, 4]: 0
Number of patients with adverse event: Hyperglycemia [2, 4]: 0
Number of patients with adverse event: Hypertension [2, 4]: 1
Number of patients with adverse event: Leukopenia [2, 4]: 1
Number of patients with adverse event: Mucosal inflammation [2, 4]: 0
Number of patients with adverse event: Nausea [2, 4]: 1
Number of patients with adverse event: Neutropenia [2, 4]: 1
Number of patients with adverse event: Pneumonitis [2, 4]: 0
Number of patients with adverse event: Rash [2, 4]: 0
Number of patients with adverse event: Stomatitis [2, 4]: 1
Number of patients with adverse event: Thrombocytopenia [2, 4]: 0
Number of patients with adverse event: Weight decreased [2, 4]: 1
Number of patients with adverse event: Anemia [2, 5]: 0
Number of patients with adverse event: Anorexia [2, 5]: 0
Number of patients with adverse event: Diarrhea [2, 5]: 0
Number of patients with adverse event: Elevated ALT or AST [2, 5]: 0
Number of patients with adverse event: Fatigue [2, 5]: 0
Number of patients with adverse event: Glucose tolerance impaired [2, 5]: 0
Number of patients with adverse event: Hemorrhage [2, 5]: 0
Number of patients with adverse event: Hyperglycemia [2, 5]: 0
Number of patients with adverse event: Hypertension [2, 5]: 0
Number of patients with adverse event: Leukopenia [2, 5]: 0
Number of patients with adverse event: Mucosal inflammation [2, 5]: 0
Number of patients with adverse event: Nausea [2, 5]: 0
Number of patients with adverse event: Neutropenia [2, 5]: 0
Number of patients with adverse event: Pneumonitis [2, 5]: 0
Number of patients with adverse event: Rash [2, 5]: 0
Number of patients with adverse event: Stomatitis [2, 5]: 0
Number of patients with adverse event: Thrombocytopenia [2, 5]: 0
Number of patients with adverse event: Weight decreased [2, 5]: 0
Number of patients with adverse event: Anemia [2, 6]: 0
Number of patients with adverse event: Anorexia [2, 6]: 2
Number of patients with adverse event: Diarrhea [2, 6]: 2
Number of patients with adverse event: Elevated ALT or AST [2, 6]: 0
Number of patients with adverse event: Fatigue [2, 6]: 1
Number of patients with adverse event: Glucose tolerance impaired [2, 6]: 1
Number of patients with adverse event: Hemorrhage [2, 6]: 0
Number of patients with adverse event: Hyperglycemia [2, 6]: 0
Number of patients with adverse event: Hypertension [2, 6]: 0
Number of patients with adverse event: Leukopenia [2, 6]: 2
Number of patients with adverse event: Mucosal inflammation [2, 6]: 0
Number of patients with adverse event: Nausea [2, 6]: 0
Number of patients with adverse event: Neutropenia [2, 6]: 0
Number of patients with adverse event: Pneumonitis [2, 6]: 1
Number of patients with adverse event: Rash [2, 6]: 1
Number of patients with adverse event: Stomatitis [2, 6]: 0
Number of patients with adverse event: Thrombocytopenia [2, 6]: 2
Number of patients with adverse event: Weight decreased [2, 6]: 0
Number of patients with adverse event: Anemia [2, 7]: 0
Number of patients with adverse event: Anorexia [2, 7]: 0
Number of patients with adverse event: Diarrhea [2, 7]: 0
Number of patients with adverse event: Elevated ALT or AST [2, 7]: 0
Number of patients with adverse event: Fatigue [2, 7]: 0
Number of patients with adverse event: Glucose tolerance impaired [2, 7]: 0
Number of patients with adverse event: Hemorrhage [2, 7]: 0
Number of patients with adverse event: Hyperglycemia [2, 7]: 0
Number of patients with adverse event: Hypertension [2, 7]: 0
Number of patients with adverse event: Leukopenia [2, 7]: 0
Number of patients with adverse event: Mucosal inflammation [2, 7]: 0
Number of patients with adverse event: Nausea [2, 7]: 0
Number of patients with adverse event: Neutropenia [2, 7]: 0
Number of patients with adverse event: Pneumonitis [2, 7]: 0
Number of patients with adverse event: Rash [2, 7]: 0
Number of patients with adverse event: Stomatitis [2, 7]: 0
Number of patients with adverse event: Thrombocytopenia [2, 7]: 0
Number of patients with adverse event: Weight decreased [2, 7]: 0
Number of patients with adverse event: Anemia [2, 8]: 1
Number of patients with adverse event: Anorexia [2, 8]: 1
Number of patients with adverse event: Diarrhea [2, 8]: 0
Number of patients with adverse event: Elevated ALT or AST [2, 8]: 0
Number of patients with adverse event: Fatigue [2, 8]: 0
Number of patients with adverse event: Glucose tolerance impaired [2, 8]: 0
Number of patients with adverse event: Hemorrhage [2, 8]: 0
Number of patients with adverse event: Hyperglycemia [2, 8]: 0
Number of patients with adverse event: Hypertension [2, 8]: 0
Number of patients with adverse event: Leukopenia [2, 8]: 0
Number of patients with adverse event: Mucosal inflammation [2, 8]: 2
Number of patients with adverse event: Nausea [2, 8]: 1
Number of patients with adverse event: Neutropenia [2, 8]: 0
Number of patients with adverse event: Pneumonitis [2, 8]: 0
Number of patients with adverse event: Rash [2, 8]: 3
Number of patients with adverse event: Stomatitis [2, 8]: 0
Number of patients with adverse event: Thrombocytopenia [2, 8]: 3
Number of patients with adverse event: Weight decreased [2, 8]: 1
Number of patients with adverse event: Anemia [2, 9]: 0
Number of patients with adverse event: Anorexia [2, 9]: 0
Number of patients with adverse event: Diarrhea [2, 9]: 0
Number of patients with adverse event: Elevated ALT or AST [2, 9]: 0
Number of patients with adverse event: Fatigue [2, 9]: 1
Number of patients with adverse event: Glucose tolerance impaired [2, 9]: 0
Number of patients with adverse event: Hemorrhage [2, 9]: 1
Number of patients with adverse event: Hyperglycemia [2, 9]: 1
Number of patients with adverse event: Hypertension [2, 9]: 0
Number of patients with adverse event: Leukopenia [2, 9]: 0
Number of patients with adverse event: Mucosal inflammation [2, 9]: 0
Number of patients with adverse event: Nausea [2, 9]: 0
Number of patients with adverse event: Neutropenia [2, 9]: 0
Number of patients with adverse event: Pneumonitis [2, 9]: 0
Number of patients with adverse event: Rash [2, 9]: 0
Number of patients with adverse event: Stomatitis [2, 9]: 1
Number of patients with adverse event: Thrombocytopenia [2, 9]: 0
Number of patients with adverse event: Weight decreased [2, 9]: 0
Dosage recommended for further development ([2]; Japanese patients with advanced solid malignancies): 10 mg/day
Number of patients with adverse event: Anemia [2, 10]: 1
Number of patients with adverse event: Anorexia [2, 10]: 4
Number of patients with adverse event: Diarrhea [2, 10]: 2
Number of patients with adverse event: Elevated ALT or AST [2, 10]: 2
Number of patients with adverse event: Fatigue [2, 10]: 2
Number of patients with adverse event: Glucose tolerance impaired [2, 10]: 1
Number of patients with adverse event: Hemorrhage [2, 10]: 1
Number of patients with adverse event: Hyperglycemia [2, 10]: 1
Number of patients with adverse event: Hypertension [2, 10]: 1
Number of patients with adverse event: Leukopenia [2, 10]: 3
Number of patients with adverse event: Mucosal inflammation [2, 10]: 2
Number of patients with adverse event: Nausea [2, 10]: 2
Number of patients with adverse event: Neutropenia [2, 10]: 1
Number of patients with adverse event: Pneumonitis [2, 10]: 1
Number of patients with adverse event: Rash [2, 10]: 4
Number of patients with adverse event: Stomatitis [2, 10]: 2
Number of patients with adverse event: Thrombocytopenia [2, 10]: 5
Number of patients with adverse event: Weight decreased [2, 10]: 2
Hyperlipidemia ([2]; all cohorts): not observed
Dose-limiting toxicities (DLTs) ([2]; first cycle of treatment (28 days), 2.5, 5.0 or 10.0 mg/day): not observed
Pneumonitis, grade ([2]; one patient with colon cancer, 5 mg/day, after 142 days of therapy): grade 2
Hyperglycemia, grade ([2]; one patient with colorectal cancer, 10 mg/day, day 98): Grade 3
Fatigue, grade [2, 11]: Grade 3
Stomatitis, grade [2, 11]: Grade 3
Anorexia, all grades, patients ([2]; overall, nine patients): 44%
Leukopenia, all grades, patients ([2]; overall, nine patients): 33%
Rash, all grades, patients ([2]; overall, nine patients): 44%
Thrombocytopenia, all grades, patients ([2]; overall, nine patients): 56%
Tumor response (esophagogastric cancer): partial response
Cmax ([3]; daily dose 5 mg, mean ± SD): 32 ± 9 ng/mL
AUCτ ([3]; daily dose 5 mg): 238 ± 77 ng·h/mL
AUCτ ([3]; daily dose 10 mg): 514 ± 231 ng·h/mL
